Active and inactive are the calls of the source. The rule behind the calls is not given here.
How the values were obtained:
Mus musculus [1] = organism: Mus musculus; assay: Tested for tremorolytic activity in mice, expressed as dose required to double the dose of oxotremorine inducing a predetermined (grade 2) tremor intensity.; format: functional
Method in brief: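 Antagonist given i.p. to groups of six or more mice at four linearly spaced doses including zero, 15 min before i.v. oxotremorine (log dose series, 0.1 log spacing). Median oxotremorine dose evoking grade 2 tremor estimated by Dixon up-and-down method, tremor scored visually over first 5 min. The antagonist dose doubling that median dose was found by linear regression.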

Mus musculus [2] = organism: Mus musculus; assay: Tested for mydriatic activity in mice, expressed as the dose required to cause half-maximal pupillary dilation.; format: functional
[3] = Acute toxicity in mice; format: organism-based; details: mouse, in vivo
Method in brief: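 Mice given compound intravenously; LD50 determined by the up and down method for small samples. Mortality counted at 15 min.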

[4] = Tested for its effect on contraction of frog rectus abdominis muscle, expressed as equipotent molar ratio relative to carbamylcholine.; format: functional
Method in brief: (§1)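 Rana pipiens rectus abdominis held at 20 °C in aerated Clark-Ringer solution, pH 7.4. Each drug concentration applied for 5 min. Equipotent molar ratio relative to carbachol determined in three-point assays.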

[5] = molecular target: T1, Muscarinic acetylcholine receptor (Homo sapiens) (UniProt P20309+P08173+P11229+P08172+P08912); assay: Tested for agonist activity at muscarinic receptor in guinea pig ileum, expressed as equipotent molar ratio relative to carbamylcholine.; format: functional, tissue-based; details: Cavia porcellus
[6] = molecular target: T1, Muscarinic acetylcholine receptor (Homo sapiens); assay: Tested for agonist activity at Muscarinic acetylcholine receptor in guinea pig ileum; format: functional, tissue-based; details: Cavia porcellus, target entry is the homologue from another species
frog = assay: Tested for its effect on contraction of frog rectus abdominis muscle, expressed as equipotent molar ratio relative to carbamylcholine; Inactive; format: functional, tissue-based; method in brief: as §1
[7] = molecular target: T1, Muscarinic acetylcholine receptor (Homo sapiens); details: Cavia porcellus; Ileum
Cavia porcellus [8] = organism: Cavia porcellus; assay: Relative efficacy calculated from KA and ED50 values; format: functional
Method in brief: (§2)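 Isolated guinea pig ileum. Control agonist dose-response curves were run, then tissue treated with propylbenzilylcholine mustard 2×10⁻⁸ M for 15–20 min, cutting maximal response by 20–80%. Double-reciprocal plots of equieffective agonist concentrations before and after treatment gave K_A (Furchgott method). Relative efficacy was derived from K_A and ED50; occupancy for 50% response was taken as 100ED50/(K_A + ED50).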

[9] = molecular target: T1, Muscarinic acetylcholine receptor (Homo sapiens); details: Cavia porcellus; Ileum; remark: listed apart in the source
Cavia porcellus [10] = organism: Cavia porcellus; assay: Percent occupancy for 50% response calculated from (100 x ED50)/(KA+ED50).; format: functional; method in brief: as §2

Row | Structure (SMILES) | ED50 (Mus musculus [1]) [µmol/kg] | LD50 [3] [µmol/kg] | EPMR [4] | EPMR [5] | ED50 [6] | other results
1 | C[C@H]1CCC(=O)N1CC#CCN1CCCC1 | 4.2 | 40 | 132 | – | – | ED50 (Mus musculus [2]): 66 µmol/kg
2 | C[C@@H]1CCC(=O)N1CC#CCN1CCCC1 | 0.19 | 45 | 141 | – | – | ED50 (Mus musculus [2]): 4.8 µmol/kg
3 | CC1CCC(=O)N1CC#CCN1CCCC1 (racemic) | 0.4 | – | 116 | – | – | ED50 (Mus musculus [2]): 9 µmol/kg
4 | C[C@H](C#CCN1CCCC1)N1CCCC1=O | 0.26 | – | – | – | – | –
5 | C[C@H]1CCC(=O)N1CC#CCN(C)C | 50 | 183 | – | 73.9 | 4.6 µM l-1 | EPMR (frog): inactive
6 | O=C1CCCN1CC#CCN1CCCC1 [OXOTREMORINE] | – | 6.7 | 49 | 0.42 | – | ED50 [7]: 0.026 µM l-1; Relative efficacy (Cavia porcellus [8]): 1; KA [9]: 0.68; Occupancy (Cavia porcellus [10]): 3.5%
7 | C[C@H]1CCC(=O)N1CC#CC[N+](C)(C)C.[I-] | – | 3.5 | 8.8 | 20 | 1.3 | –
8 | C[C@@H](C#CCN1CCCC1)N1CCCC1=O | 20 | – | – | – | – | –
9 | CC1CCC(=O)N1CC#CCN(C)C (racemic) | 5.5 | – | – | 8.8 | 0.55 µM l-1 | –
10 | CN1[C@@H]2CC[C@H]1C[C@@H](OC(=O)C(CO)c1ccccc1)C2 (stereo partly drawn) [ATROPINE] | 0.86 | – | – | – | – | –
11 | C[C@@H]1CCC(=O)N1CC#CCN(C)C | 2.4 | 426 | – | 4.6 | 0.29 µM l-1 | KA [6]: 2.34; Relative efficacy (Cavia porcellus [8]): 0.29; Occupancy (Cavia porcellus [10]): 11%; EPMR (frog): inactive
12 | C[C@@H]1CCC(=O)N1CC#CC[N+](C)(C)C.[I-] | – | 8.9 | 10 | 1.2 | 0.076 | –
13 | CN(C)CC#CCN1CCCC1=O | – | – | – | – | – | Relative efficacy (Cavia porcellus [8]): 6.51; KA [9]: 22.9 µM l-1; Occupancy (Cavia porcellus [10]): 0.55%
